Laboratory results reported in ChEMBL document CHEMBL1155292, “Synthesis, analgesic and anti-inflammatory activities evaluation of some bi-, tri- and tetracyclic condensed pyrimidines” (Eur J Med Chem, 2009).

How the values were obtained:
Type in all cases: functional
[1] = test system: Rattus norvegicus; test: Antiinflammatory activity in albino rat assessed as inhibition of carrageenan-induced paw edema at 0.029 mmol/kg, po after 1 hr relative to control
How it was run: (§1)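 Adult albino rats of either sex, 120–150 g, six per group. Compounds at 0.029 mmol/kg suspended in saline with a few drops of Tween 80 and given by oral stomach tube. After 1 h, 0.1 ml of freshly prepared 1% carrageenan in saline injected subplantar into the right hind paw. Paw thickness measured at 1–4 h; % edema inhibition versus control; mean ± SEM; ANOVA.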

[2] = test system: Rattus norvegicus; test: Antiinflammatory activity in albino rat assessed as inhibition of carrageenan-induced paw edema at 0.029 mmol/kg, po after 3 hrs relative to control; how it was run: as §1
[3] = test system: Mus musculus; test: Analgesic activity in albino mouse assessed as decrease in acetic acid-induced writhing at 10 mg/kg, po administered 1 hr prior to acetic acid challenge relative to control
How it was run: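 Albino mice of either sex, 18–22 g, six per group. Test agents suspended in saline with a few drops of Tween 80 and given by oral stomach tube; controls handled identically without drug. After 1 h, 0.3 ml of 1% acetic acid ip. Writhing contractions counted for 30 min, starting 5 min after injection. % protection versus control mean; mean ± SEM; one-way ANOVA with post hoc test.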

[4] = test system: Rattus norvegicus; test: Antiinflammatory activity in albino rat assessed as inhibition of carrageenan-induced paw edema at 0.029 mmol/kg, po after 4 hrs relative to control; how it was run: as §1
[5] = test system: Rattus norvegicus; test: Antiinflammatory activity in albino rat assessed as inhibition of carrageenan-induced paw edema at 0.029 mmol/kg, po after 2 hrs relative to control; how it was run: as §1

`COc1ccc2c(c1)c(CC(=O)O)c(C)n2C(=O)c1ccc(Cl)cc1` [INDOMETHACIN] gave an inhibition in vivo at 29 µmol/kg [1] of 47.2%, an inhibition in vivo at 29 µmol/kg [2] of 30.9% and an inhibition in vivo at 10 mg/kg [3] of 71.6%. The inhibition in vivo at 29 µmol/kg [4] was 27.3% and the inhibition in vivo at 29 µmol/kg [5] was 35.5%.
